This series concerns MS2 coat protein. The series can be described thus: apparent Kd, MS2 coat protein; higher = weaker binding; RNA-MaP array; FMN 200 µM where present. The essentials: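 The titrant was SNAP-549-labelled MS2 coat protein, run from 0.7 or 1.5 nM in doubling steps to 3 µM. It was applied to designs transcribed by stalled E. coli RNA polymerase on Illumina sequencing-chip clusters, without ligand first and then with constant ligand, in 100 mM Tris-HCl pH 7.5, 80 mM KCl, 4 mM MgCl2, BSA, DTT, yeast tRNA and Tween-20. The apparent Kd is the median of filtered per-cluster binding-curve fits, with green signal normalised to red-channel RNA signal and control-cluster median Fmax.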

Where [1] appears, read: designed as: OFF switch for flavin mononucleotide, no ligand.
[2] abbreviates: ligand present: flavin mononucleotide, designed as: OFF switch for flavin mononucleotide.
Setting [3] is: designed as: ON switch for flavin mononucleotide, no ligand.
Where [4] appears, read: ligand present: flavin mononucleotide, designed as: ON switch for flavin mononucleotide.

What is called apparent Kd is a dissociation constant that holds for the conditions of the assay. “AUGAGGUCAGGAUAUGCAUGGCGGGACUUGCGUCGUGGCGUGCAGAAGGGACAUGAGGAUCACCCAUGUGGAGA”: the “apparent Kd” value turned out to be 104 nM under setting [1] and 325 nM under setting [2].
For “AUUAAAACAUAGGAUAUCGAAUUUAUUAUUUAACGAGAAGGAUGAACAUGAGGAUCACCCAUGUGGUAUCAUGG”, the “apparent Kd” value reads like this: under setting [1], 149 nM; under setting [2], 308 nM.
As to “CCUAGACAUGAGGAUCACCCAUGUGAGGAUAUGAUGCGAUCGUCGAAAGACGAUAGCAUCAGAAGGCACAUAUG”, the “apparent Kd” value reads like this: under setting [1], 34.4 nM; under setting [2], 109 nM.
Consider “CCGGAACAUGAGGAUCACCCAUGUGAGGAUAUCGUACGUUCGUCGAUAGACGAUCGUACGAGAAGGCACGCCGG”, for which the “apparent Kd” value is 18.2 nM under setting [1] and 17.3 nM under setting [2].
Consider “UUUAUAAAUUAGAAGGCAUGAUGAAUUACAAUAGACAUGAGGAUCACCCAUGUGUGUUCAUGUCAUGAGGAUAUAGUCAUAUAU”, for which the “apparent Kd” value came out at 17.5 nM under setting [3] and 9.93 nM under setting [4].
With “AAGAAGCUCACAGGAUAUCAGUAUAUGCGAUCACACGUAUUAAUGAACUGCUGAGAAGGGUGAGACAUGAGGAUCACCCAUGUA”, the “apparent Kd” value is, setting by setting: under setting [3], 446 nM; under setting [4], 238 nM.
For “UGCCUGAGUCGAGGAUAUUAUGGAUCCUUUAAUACAUGAGGAUCACCCAUGUAAUUAAUUAUACAUGAGAAGGCGACUCAGGCU”, in that order: 88.8 nM and 12.5 nM.
On to “GUAGCAUACAGAGGAUAUUCAAAACCGCAAAGCGGACAUGAGGAUCACCCAUGUGGCGAAAGCCGGGAGAAGGCUGAAUGCUAC”, for which the “apparent Kd” value by setting is: under setting [3], 18.7 nM; under setting [4], 16.1 nM.
Regarding “AGUAACAGAGGAUAUACUGUUUUAUGUAUUUAUUAUUUUAAACAUGAGGAUCACCCAUGUAGAAGGCUGAAUAA”, the “apparent Kd” value was 20.6 nM under setting [1] and 20.3 nM under setting [2].
Consider “UGUUCUAUGUAGAAGGCCCAUAUCUGUAUUUAGGGAGGAUAUACAUGAGGAUCACCCAUGUGUAGAGCUGGUGGACUGGUCAGC”, for which the “apparent Kd” value runs as follows: under setting [1], 13.6 nM; under setting [2], 38.9 nM.
Regarding “GCUAGUGCUGUGAGGAUAUGUGAUCGGAAAUGAUCGUAGAAGGCACAUGAGGAUCACCCAUGUAAGGUGCUAGU”, the “apparent Kd” value runs as follows: under setting [1], 287 nM; under setting [2], 37.6 nM.
For “CCCUCAACAUGAGGAUCACCCAUGUAGGAUAUCGCUAUUGUAAUCAUGAAACAUGAUUACAAUAGCGAGAAGGACAUAUGACCC”, in that order: 21.5 nM and 99.6 nM.
“UUACGGAUAGAGGAUAUAUUAAGGAAAGUUUCGAUAGAAGGCUAGACAUGAGGAUCACCCAUGUAUAUUGGGAU”: the “apparent Kd” value came out at 131 nM under setting [1] and 151 nM under setting [2].
Consider “AUUGUAGGAGGAUAUACAUGAGGAUCACCCAUGUCGUCCCAGGAGGACACCUUCCCAUGUAGAAGGCCUGGGAC”, for which the “apparent Kd” value reads like this: under setting [1], 31.4 nM; under setting [2], 19.3 nM.
On to “GUAGCUACUUUUAUACAUGAGGAUCACCCAUGUUACUUGGGUAAGGAUAUUGAUGUUAUGAUUAUCAAGAAGGUACUAUGCUAC”, for which the “apparent Kd” value turned out to be 136 nM under setting [3] and 30 nM under setting [4].
On to “UACGUUCUACGCGACAUGAGGAUCACCCAUGUUAGCCGAUCACAGGAUAUGUUGGAGCCGGUCGAACAGAAGGGUGAGUCUGCU”, for which the “apparent Kd” value by setting is: under setting [3], 38.8 nM; under setting [4], 38.9 nM.
Taken in the same sequence, the figures for “AUUUUAAUGUCAGGAUAUGUUAGUUAAUACAUAGUAGAAGGGAUAAUUAUACUCAUGUACAUGAGGAUCACCCAUGUUAAAUAA” were 151 nM and 80.7 nM.
For “AAAGGGAUUACGGAGGAUAUGGAAAAAAAAACAUGAGGAUCACCCAUGUCAAAAAAAAAAAAGGACCAGAAGGCCGUAAUCUCAAA”, in that order: 27.3 nM and 18.9 nM.
For the sequence “ACUAUACGAGGAUAUACUGACGGGCCUCAGGCGUCCAUGAGACAUGAGGAUCACCCAUGUAGAAGGCGUAUACU”, the “apparent Kd” value by setting is: under setting [1], 174 nM; under setting [2], 52 nM.
Turning to “AAGAAAGAAACGUAGGAUAUCAAGAAUAUAACAUGAGGAUCACCCAUGUAAAUACGAAAGUAUAAUGAGAAGGAUGGAUGAUCUUC”, the “apparent Kd” value is, setting by setting: under setting [3], 102 nM; under setting [4], 83.4 nM.
With “ACGUAUAGAGGAUAUACAGAAUAUUACAUGAGGAUCACCCAUGUUCUUCAAUGUAUAUUUGUAGAAGGCUAAUGAA”, the “apparent Kd” value under setting [1] worked out at 60.7 nM and the “apparent Kd” value under setting [2] came out at 281 nM.
Taken in the same sequence, the figures for “GACAGUGCAAUAAUAAUAAGAUCUACAUGAGGAUCACCCAUGUAGGAUAUCGUCAGGAAUACUGACGAGAAGGACAUAGCACUG” were 13.1 nM and 15 nM.
Taken in the same sequence, the figures for “AGCACGAAAGUGCAACGAUGUAGCAGAAGGACAUGAGGAUCACCCAUGUAACGAGUAACUCGAAUGUAGGAUAUGCUACAUCGA” were 25 nM and 157 nM.
Regarding “GCUGGACAUGAGGAUCACCCAUGUGAGGAUAUCGGCUGGUACGUGUUGGCUGGCAUCUCGAGAAGGCACAUAGU”, the “apparent Kd” value was 32.8 nM under setting [1] and 42.4 nM under setting [2].
Consider “AAAACGGUAGGAUAUACAUGAGGAUCACCCAUGUUAAAUUUAAAAAUAAAAUUAAAAUGUAGAAGGACCAAAAA”, for which the “apparent Kd” value stood at 32 nM under setting [1] and 32.3 nM under setting [2].
With “UUUUUGUCAGAGGAUAUCAUAGUCAGUUUUAAGUGAGAAGGUUGAACAUGAGGAUCACCCAUGUGACCUUGGUG”, the “apparent Kd” value is, setting by setting: under setting [1], 23.6 nM; under setting [2], 21.6 nM.
With “UCAUUGAUUGUGAGGAUAUCGAUGUGAUGGUUUGUCGAGAAGGCACAUGAGGAUCACCCAUGUGGGUGUGGGCU”, the “apparent Kd” value under setting [1] was 864 nM and the “apparent Kd” value under setting [2] is 242 nM.
As for “ACAUGAGGAUCACCCAUGUUAUCCGGGACUUCAAUUAUUUCUAGAAGGCUGUUUACUUGUUAGUCAGAGGAUAUAGAAUUAAAU”, the “apparent Kd” value under setting [1] is 10.7 nM and the “apparent Kd” value under setting [2] is 12.5 nM.
As for “ACAUGAGGAUCACCCAUGUGGAGUGAAGAAGGUGGAUACUUAUGACUCUCCCAUGUACAUAGGACUGAGGAUAUUCUAAUAAUU”, the “apparent Kd” value stood at 31.2 nM under setting [3] and 27.2 nM under setting [4].
For “GCUGUCGCAUGAGGAUAUGGUCAGCUUUGCUGACCAGAAGGCAUGUCAAUAGACAUGAGGAUCACCCAUGUAGUUCGGGCGGCU”, in that order: 849 nM and 76.1 nM.
Consider “GAUCACUCUGUGAGGAUAUGAGGGCUCUUAGAGUAUCAGAAGGCACAUGAGGAUCACCCAUGUAUUCCGUUCUA”, for which the “apparent Kd” value reads like this: under setting [1], 42.5 nM; under setting [2], 259 nM.
On to “UAUAGGCUAGGAUAUACAACACUUGGUUCAGAUGUUUGAAGACAUGAGGAUCACCCAUGUAGAAGGAGCAUUCA”, for which the “apparent Kd” value turned out to be 33.5 nM under setting [1] and 76.3 nM under setting [2].
Turning to “GGAAAGAUGUUAGGAUAUGGCUUCCCGGUGAAGCCAGAAGGAACAUGAGGAUCACCCAUGUAAAGCGAGUGGCUCUUCUCUGGA”, the “apparent Kd” value by setting is: under setting [1], 18.6 nM; under setting [2], 65.9 nM.
On to “GGCCCGUAAGGAUAUAAUGCUCAGGUGAAAACCGAGCUCCGUUAGAAGGUACAUGAGGAUCACCCAUGUGAUCG”, for which the “apparent Kd” value came out at 107 nM under setting [1] and 124 nM under setting [2].
For “GCACUGGAUGUAGGAUAUCAGGACGAUAAGUCCUGAGAAGGACAUGAGGAUCACCCAUGUAACUCAUAACCAGUGCAUAAUAUA”, in that order: 15 nM and 24.8 nM.
For the sequence “AUAUGAUAGAUAGGAUAUACAUUGGAUUUAAAAGUAGAAGGAUCAAGUGGGAAUUAUACAUGAGGAUCACCCAUGUUUUUGGAU”, the “apparent Kd” value was determined as 59 nM under setting [3] and 46.7 nM under setting [4].
As for “CUCGAGUCAAGGCUCGCGAGUACACAGGAUAUGAAAAGUCACAUGAGGAUCACCCAUGUCCAAAAUCAGAAGGGUGAGACUAAG”, the “apparent Kd” value reads like this: under setting [3], 764 nM; under setting [4], 222 nM.
Turning to “UGAGUAGCGUAACAACGCACAUGAGGAUCACCCAUGUCUACACAGGAUAUGCGACGCUCCAGUUAGCAGAAGGGUGAACUCAAA”, the “apparent Kd” value by setting is: under setting [3], 78.7 nM; under setting [4], 138 nM.
Take “AUGUAUCGCCUCGAGGAUAUCCUGUCAUGCACAUGAGGAUCACCCAUGUAAGAGCGAGUUUAAUGGGAGAAGGCGAGUUCUCGGU”: the “apparent Kd” value stood at 111 nM under setting [3] and 35 nM under setting [4].
For “UGUCGGAGCAGAGGAUAUUACAUGAGGAUCACCCAUGUAUGAACCAAUAGCUGGAAACAGCAUUGUAAGAAGGCUGCUCCGACA”, the “apparent Kd” value reads like this: under setting [1], 4.75 nM; under setting [2], 12.1 nM.
Regarding “GUUGAGUGAGAGAAGGCCAGUUGGGAAAAUGAUCGACAGUGUACAGCGUGGAGGAUAUCUCAACAUGAGGAUCACCCAUGUAUA”, the “apparent Kd” value worked out at 186 nM under setting [3] and 12.3 nM under setting [4].
Taken in the same sequence, the figures for “GCCAUCGCAUGAGGAUAUGCUCCCGUUUCGGGAGCAGAAGGCAUGUCAUAAGACAUGAGGAUCACCCAUGUAGCUAAGAUGGCA” were 310 nM and 12.1 nM.
For the sequence “UUCGUGCAGCUUUGCUGUACGCGUACAUGAGGAUCACCCAUGUAGGAUAUGGUAGGCAAAGCUUACUAGAAGGAUAUAGUGAUU”, the “apparent Kd” value was determined as 9.34 nM under setting [1] and 9.4 nM under setting [2].
“UGUUGAUAGCAGAAGGACAUGAGGAUCACCCAUGUAAGGAUACAAAUAUAUGUAGGAUAUGCUAUUGACUAAGAGUGAGCGUUC”: the “apparent Kd” value is, setting by setting: under setting [1], 8.55 nM; under setting [2], 18.9 nM.
As to “CCGAUUAGCACAGGAUAUGGGAAUUCGUAGUUUCCAGAAGGGUGAGCCAAUACAUGAGGAUCACCCAUGUGCGGUAGGUCGGGA”, the “apparent Kd” value was 30.5 nM under setting [3] and 80 nM under setting [4].
Consider “UCGUUUAUACAAGGAUAUCAAUUAUAGCUAAAUUCAACAUGAGGAUCACCCAUGUAACUAUGGAGUGAGAAGGUGUAAUGACUU”, for which the “apparent Kd” value was 514 nM under setting [3] and 302 nM under setting [4].
As for “UUUAUACAUGAGGAUCACCCAUGUGAGGAUAUGCUUUAUUAUUAUUAUUAUUAUUAUUGCAGAAGGCACGUUAU”, the “apparent Kd” value amounted to 39.3 nM under setting [1] and 54.8 nM under setting [2].
Taken in the same sequence, the figures for “UGGCUACAUGAGGAUCACCCAUGUCAGGAUAUGCCGUUGGAUUGACUUCGUCGUUCGGGUAGAAGGGACUGCGU” were 43.3 nM and 54.9 nM.

Source of the values: the EternaBench riboswitch data.
